Results from ChEMBL document CHEMBL4813967, “Tackling resistance in chronic myeloid leukemia: Novel cell death modulators with improved efficacy” (Eur J Med Chem, 2021).
Activity calls are given as the source filed them. The calls are words filed in the database; no cut-off is given here.

What was measured:
[1] = target: T1, Peroxisome proliferator-activated receptor gamma (Homo sapiens, UniProt P37231); assay: Agonist activity at Gal4-fused human PPARgamma transfected in African green monkey COS7 cells co-transfected with pGal5-TK-pGL3 and pRenilla-CMV assessed as receptor transactivation at 10 uM incubated for 39 hrs by dual luciferase reporter gene assay relative to piaglitazone; type: cell-based; conditions: COS-7, human, read-out: max activation
T1 sequence (P37231 whole entry): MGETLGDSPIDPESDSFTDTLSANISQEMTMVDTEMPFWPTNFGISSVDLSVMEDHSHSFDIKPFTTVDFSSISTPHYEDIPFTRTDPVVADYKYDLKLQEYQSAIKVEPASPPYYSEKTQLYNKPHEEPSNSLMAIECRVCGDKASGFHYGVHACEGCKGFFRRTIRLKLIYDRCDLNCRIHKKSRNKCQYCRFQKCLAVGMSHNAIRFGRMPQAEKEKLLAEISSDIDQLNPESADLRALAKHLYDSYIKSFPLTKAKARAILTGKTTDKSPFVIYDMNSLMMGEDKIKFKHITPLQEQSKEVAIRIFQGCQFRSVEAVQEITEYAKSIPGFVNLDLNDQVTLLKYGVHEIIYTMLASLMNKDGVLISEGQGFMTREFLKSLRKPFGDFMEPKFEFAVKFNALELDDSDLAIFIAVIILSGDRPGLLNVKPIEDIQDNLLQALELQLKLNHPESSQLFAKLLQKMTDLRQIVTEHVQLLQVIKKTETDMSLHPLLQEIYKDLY
In short: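 COS-7 cells (10^4/well, triplicates) grown 24 h, then transiently transfected with pGal5-TK-pGL3 (90 ng), pGal4-hPPARγDEF (9 ng) and pRenilla-CMV (3 ng). Compound added 7 h later, incubation 39 h. Cells lysed by freezing at -80 °C overnight plus lysis buffer. Firefly luciferase normalised to Renilla. Activity at 10 µM expressed relative to pioglitazone at 10 µM (100%). Mean ± SD of ≥3 experiments.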

K562 [2] = assay: Induction of cell sensitization to imatinib in imatinib-resistant human K562 cells assessed as cell death at 5 uM incubated for 72 hrs in presence of 1 uM imatinib by PI staining based flow cytometry (reference value: 19%); type: functional
K562 [3] = assay: Induction of cell sensitization to imatinib in imatinib-resistant human K562 cells assessed as cell death at 1.75 uM incubated for 72 hrs in presence of 1 uM imatinib by PI staining based flow cytometry (reference value: 19%); type: functional
K562 [4] = assay: Induction of cell sensitization to imatinib in imatinib-resistant human K562 cells assessed as cell death at 10 uM incubated for 72 hrs in presence of 1 uM imatinib by PI staining based flow cytometry (reference value: 19%); type: functional
[5] = Cytotoxicity against human HS5 cells assessed as cell death at 5 uM incubated for 72 hrs in presence of imatinib by PI staining based flow cytometry; conditions: hs5, 72 h
In short: (§1)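 HS-5 stromal cells in DMEM with 10% FCS, 5% CO2, 37 °C. Seeded 0.5×10^5/well, given compound (5 µM) alone or with imatinib, and incubated 72 h. Cells stained with PI/Triton X-100 for 2 h at 4 °C. Dead cells counted by flow cytometry as sub-G1 nuclei. DMSO vehicle control included.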

[6] = target: T2, Signal transducer and activator of transcription 5A (Homo sapiens) (UniProt P42229); assay: Inhibition of STAT5 phosphorylation at Y694/699 residue in imatinib-resistant human K562 cells assessed as phosphorylated STAT5 level at 5 uM incubated for 6 hrs by Jess Simple Western immunoassay (reference value: 100%); type: cell-based; design: scale not given: the % may be the effect or the level left
T2 sequence (whole entry): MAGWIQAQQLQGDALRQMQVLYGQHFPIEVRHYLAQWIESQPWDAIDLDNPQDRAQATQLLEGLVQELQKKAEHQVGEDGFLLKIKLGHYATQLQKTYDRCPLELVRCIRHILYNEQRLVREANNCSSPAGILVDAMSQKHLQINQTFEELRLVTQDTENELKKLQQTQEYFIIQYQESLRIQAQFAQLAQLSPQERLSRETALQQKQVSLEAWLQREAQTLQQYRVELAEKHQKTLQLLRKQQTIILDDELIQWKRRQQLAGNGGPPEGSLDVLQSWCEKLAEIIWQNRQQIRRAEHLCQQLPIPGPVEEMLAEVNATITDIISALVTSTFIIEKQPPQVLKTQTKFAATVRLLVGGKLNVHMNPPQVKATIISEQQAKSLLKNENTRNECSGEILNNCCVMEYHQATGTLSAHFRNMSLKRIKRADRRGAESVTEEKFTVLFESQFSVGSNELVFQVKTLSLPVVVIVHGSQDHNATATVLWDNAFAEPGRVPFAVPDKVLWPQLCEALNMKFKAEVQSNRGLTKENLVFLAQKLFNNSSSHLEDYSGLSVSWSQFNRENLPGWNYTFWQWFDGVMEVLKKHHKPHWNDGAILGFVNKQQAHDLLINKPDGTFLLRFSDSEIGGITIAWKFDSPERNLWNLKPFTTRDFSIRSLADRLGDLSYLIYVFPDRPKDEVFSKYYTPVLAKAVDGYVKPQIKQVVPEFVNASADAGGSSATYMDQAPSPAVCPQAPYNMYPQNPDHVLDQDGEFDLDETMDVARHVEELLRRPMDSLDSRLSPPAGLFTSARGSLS
In short: (§2)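 K562-resistant (doxorubicin-resistant KD225) cells treated 6 h with compound at 5 µM, alone or with 1 µM imatinib, against a DMSO control. Total protein extracts analysed by capillary Jess Simple Western. STAT5 antibody 10 µg/ml with 0.2 mg/ml lysate; pSTAT5 (Y694/699) antibody 20 µg/ml with 2 mg/ml lysate. GAPDH (0.4 µg/ml) as loading reference; HRP anti-rabbit secondary.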

[7] = target: T2, Signal transducer and activator of transcription 5A (Homo sapiens); assay: Inhibition of STAT5 phosphorylation at Y694/699 residue in imatinib-resistant human K562 cells assessed as phosphorylated STAT5 level at 5 uM incubated for 6 hrs in presence of imatinib by Jess Simple Western immunoassay (reference value: 100%); type: cell-based; design: scale not given: the % may be the effect or the level left
COS-7 [8] = assay: Cytotoxicity against African green monkey COS7 cells assessed as cell viability at 10 uM incubated for 72 hrs by MTT assay; type: cell-based; conditions: chlorocebus aethiops, cos-7, 72 h
In short: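 COS-7 cells in DMEM with 10% FCS and L-glutamine, no antibiotics or phenol red. Seeded 2×10^3/well in triplicate, grown 24 h, then compound added at 10 µM final and incubated 72 h. Modified MTT (tetrazolium) metabolic-activity readout by absorbance. DMSO control set to 100%; DMSO ≤0.1%. Mean + SD of ≥3 experiments, triplicate determinations.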

[9] = Modulation of STAT5 expression in imatinib-resistant human K562 cells assessed as STAT5 level at 5 uM measured after 6 hrs by Jess Simple Western immunoassay (reference value: 100%); type: functional; in short: as §2
COS-7 [10] = assay: Cytotoxicity against African green monkey COS7 cells assessed as cell viability at 10 uM incubated for 72 hrs by MTT assay; conditions: chlorocebus aethiops, cos-7, 72 h
K562 [11] = assay: Cytotoxicity against imatinib-resistant human K562 cells assessed as cell death at 5 uM incubated for 72 hrs by propidium iodide staining based flow cytometry; conditions: k562, 72 h
In short: (§3)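 K562-resistant cells, a doxorubicin-resistant K562 subclone (KD225), grown in RPMI 1640 with 10% FCS. Seeded 2×10^5/well and exposed 72 h to compound alone or with 1 µM imatinib. PI/Triton X-100 staining 2 h at 4 °C; flow cytometry scoring sub-G1 nuclei as dead cells. DMSO vehicle (≤0.1%) controls. Mean ± SEM of ≥3 experiments.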

[12] = Modulation of STAT5 expression in imatinib-resistant human K562 cells assessed as STAT5 level at 5 uM measured after 6 hrs in presence of imatinib by Jess Simple Western immunoassay (reference value: 100%); type: functional
[13] = Cytotoxicity against human HS5 cells assessed as cell death at 5 uM incubated for 72 hrs by PI staining based flow cytometry; conditions: hs5, 72 h; in short: as §1
K562 [14] = assay: Induction of cell sensitization to imatinib in imatinib-resistant human K562 cells assessed as cell death at >10 uM incubated for 72 hrs in presence of 1 uM imatinib by PI staining based flow cytometry; type: functional; conditions: dose microM >10, time 72.0 hrs; in short: as §3

## CCCc1nc2c(C)cc(-c3nc4ccccc4n3C)cc2n1Cc1ccc(-c2ccccc2C(=O)O)cc1 [TELMISARTAN]
[1]
  Emax at 10 µM: 59.8%
K562 [2]
  Activity: 57%
K562 [3]
  Activity: 21%
K562 [4]
  Activity: 63%

## CCCc1nc2c(Cl)cccc2n1Cc1ccc(-c2ccccc2C(=O)OC)cc1
[1]
  Emax at 10 µM: 22.2%
[5]
  Activity: Non-Toxic
[6]
  Activity: 87%
[7]
  Activity: 3%
COS-7 [8]
  Activity: Non-Toxic
K562 [2]
  Activity: 57%
[9]
  Activity: 103%
COS-7 [10]
  Activity: Non-Toxic
K562 [11]
  Activity: <= 20%
K562 [4]
  Activity: >85%
[12]
  Activity: 101%
[13]
  Activity: Non-Toxic

## CCCc1nc2c(C)cc(-c3nc4ccccc4n3C)cc2n1Cc1ccc(-c2ccccc2C(N)=O)cc1
K562 [2]
  Activity: 76%
K562 [3]
  Activity: 41%
K562 [4]
  Activity: 89%

## CCCc1nc2c(Br)cccc2n1Cc1ccc(-c2ccccc2C#N)cc1
[1]
  Emax at 10 µM: 41.1%
[5]
  Activity: Non-Toxic
[6]
  Activity: 90%
[7]
  Activity: 4%
COS-7 [8]
  Activity: Non-Toxic
K562 [2]
  Activity: >76%
[9]
  Activity: 107%
COS-7 [10]
  Activity: Non-Toxic
K562 [11]
  Activity: <= 20%
K562 [4]
  Activity: >85%
[12]
  Activity: 103%
[13]
  Activity: Non-Toxic

## CCc1ccc(CCOc2ccc(CC3SC(=O)NC3=O)cc2)nc1 (configuration not stated)
K562 [14]
  Activity: inactive
